This is a sample that favours compounds with a hit; in the whole collection about 2.1% have one here.
GSK3beta inhib – inhibitors of human GSK3beta kinase. P49841. GST-GSK3beta kinase, ADP-Glo luminescence, 60 min; stronger effect = lower value. activity score (negative = inhibition), % at 10 µM. 0.038% of 300,000 active;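 active = more than half of replicate wells score below -50%, meaning over 50% inhibition versus plate controls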;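 also: 0% = median DMSO wells and -100% = median GW8510 positive control wells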
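Test system – GST-tagged human GSK3beta kinase, cell-free · Incubation – 60 min enzyme reaction, room temperature · Signal – ADP-Glo luminescence · Also added – peptide substrate and ATP at 25 µM · Controls – DMSO neutral wells and GW8510 at 20 µM as positive · Buffer or medium – Tris/MgCl2 kinase buffer · Measure – Luminescence-derived activity versus plate DMSO and GW8510 wells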
GSK3 alpha inh – blocks human GSK-3 alpha kinase | inhibition, % at 10 µM | 0.1% of 320,000 active | ADP-Glo luminescence, 60 min;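 active = more than half of replicates show inhibition above 20%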;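 also: GST-tagged GSK-3 alpha with peptide substrate and 25 µM ATP; 0% = DMSO neutral wells and 100% = GW8510 positive control wells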
STK33 kinase inh – inhibitors of human STK33 kinase; Q9BYT3; purified STK33, MBP phosphorylation, ADP-Glo luminescence; inhibition, % at 10 µM; 0.073% of 320,000 active;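 active = inhibition at or above 25%, using the most active replicate where run in duplicate; inactive = inhibition below 25%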
Target sequence (Q9BYT3 whole entry, looked up): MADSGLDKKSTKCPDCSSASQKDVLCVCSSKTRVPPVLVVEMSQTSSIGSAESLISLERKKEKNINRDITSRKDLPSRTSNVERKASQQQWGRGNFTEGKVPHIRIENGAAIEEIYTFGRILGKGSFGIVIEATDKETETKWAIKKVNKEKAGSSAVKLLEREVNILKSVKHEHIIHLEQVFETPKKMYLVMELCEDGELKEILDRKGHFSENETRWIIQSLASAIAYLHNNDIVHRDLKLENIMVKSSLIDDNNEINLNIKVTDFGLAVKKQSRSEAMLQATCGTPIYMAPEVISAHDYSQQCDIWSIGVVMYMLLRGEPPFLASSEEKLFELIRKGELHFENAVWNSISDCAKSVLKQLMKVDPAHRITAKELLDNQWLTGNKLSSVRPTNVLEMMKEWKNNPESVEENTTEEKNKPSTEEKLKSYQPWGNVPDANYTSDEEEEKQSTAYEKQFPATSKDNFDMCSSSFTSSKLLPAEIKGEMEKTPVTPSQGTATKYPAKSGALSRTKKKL
MEKK2 mut-MEK5 – signal of MEK5 binding to mutant human MEKK2 PB1 domain. bead flow cytometry, Alexa488-MEK5 binding to MEKK2 mutant. percent response, % at 10 µM. 0.35% of 290,000 active. AID 1530; in the data active = percent response above about 24%, passing the limit was not always enough
MEKK3 PB1 HTS – raises or lowers MEK5 binding to the human MEKK3 PB1 domain; Q99759; bead-based flow cytometry, Alexa488-MEK5 binding to MEKK3; actives lie on both sides; 0 = blocked by unlabeled MEK5, 100 = vehicle; binding response (% of control), % at 10 µM; 1.4% of 290,000 active; AID 1529;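 active = binding response more than 3 SD above or below the average of its plate-row segment, actives on both sides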;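 also: Alexa488 bead fluorescence after subtracting the streptavidin-only scavenger bead signal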
MEKK2wt PB1 HTS – raises or lowers MEK5 binding to wildtype human MEKK2 PB1 domain. bead flow cytometry, Alexa488-MEK5 binding to MEKK2 WT; actives lie on both sides. binding response (% of control), % at 10 µM. 1.1% of 290,000 active; in the data active = binding response below about 67% or above about 130%
MEKK2wt confirm – raises or lowers MEK5 binding to wildtype human MEKK2, retest; shares compounds with MEKK3 PB1 HTS; bead flow cytometry, Alexa488-MEK5 binding to MEKK2 WT; actives lie on both sides; binding response (% of control), % at 10 µM; 2.4% of 5,900 active; in the data active = binding response below about 16% or above about 210%; inactive = in between
MEKK2mut-MEK5 – signal of MEK5 binding to mutant human MEKK2, retest; shares compounds with MEKK3 PB1 HTS; bead flow cytometry, Alexa488-MEK5 binding to MEKK2 mutant; percent response, % at 10 µM; 2% of 5,900 active; AID 1893; in the data active = percent response mostly above about 71%, no sharp cut-off; inactive = mostly below about 38%;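 also: higher means compound restores mutant binding toward wildtype level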
MEKK3-MEK5 inh – MEKK3-MEK5 PB1 inhibition, single concentration confirmation; shares compounds with MEKK3 PB1 HTS; bead flow cytometry, Alexa488-MEK5 binding to MEKK3; stronger effect = lower value; binding response (% of control), % at 10 µM; 1.8% of 5,900 active; AID 1894;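 active = binding response below 72% of control, or above a set upper limit, though filed actives all read lower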;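 also: 100% = DMSO only wells and 0% = binding blocked by excess unlabeled MEK5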
* hit, by the source's call; [ ] = dose if it differs, or a comment.

For N#C/C(=C\c1ccc(Sc2ccc(Cl)cc2)o1)c1nc2ccccc2[nH]1 the results were GSK3 alpha inh -3.2, STK33 kinase inh -1.3, MEKK2 mut-MEK5 14.0, MEKK3 PB1 HTS 102.0, MEKK2wt PB1 HTS 150.0*, MEKK2wt confirm 131.0, MEKK2mut-MEK5 14.0 and MEKK3-MEK5 inh 102.0.
CCOc1cc(CNC2CCCC2)cc(Cl)c1OCc1ccc(F)cc1 was read as GSK3beta inhib 0.3, GSK3 alpha inh 5.1, STK33 kinase inh 0.1, MEKK2 mut-MEK5 14.0, MEKK3 PB1 HTS 101.0, MEKK2wt PB1 HTS 144.0*, MEKK2wt confirm 149.0, MEKK2mut-MEK5 26.0 and MEKK3-MEK5 inh 97.0.
Screening Cc1[nH]c2ccccc2c1C(=O)COC(=O)Cn1c(C(F)(F)F)nc2ccccc21 returned GSK3beta inhib 0.8, GSK3 alpha inh -2.6, STK33 kinase inh -0.8, MEKK2 mut-MEK5 1.0, MEKK3 PB1 HTS 99.0 and MEKK2wt PB1 HTS 98.0.
Screening CCOC(=O)C1CCN(C(=O)CSc2ccc(Cl)cc2)CC1 returned GSK3beta inhib 5.1, GSK3 alpha inh 1.6, STK33 kinase inh -0.4, MEKK2 mut-MEK5 1.0, MEKK3 PB1 HTS 129.0*, MEKK2wt PB1 HTS 108.0, MEKK2wt confirm 100.0, MEKK2mut-MEK5 -5.0 and MEKK3-MEK5 inh 100.0.
`Cc1cc(C(=O)OC(C(=O)Nc2cccc(C(F)(F)F)c2)c2ccccc2)c(C)o1` (stereo not given) gave GSK3beta inhib 0.9, GSK3 alpha inh 2.5, STK33 kinase inh 0.4, MEKK2 mut-MEK5 3.0, MEKK3 PB1 HTS 145.0*, MEKK2wt PB1 HTS 107.0, MEKK2wt confirm 103.0, MEKK2mut-MEK5 2.0 and MEKK3-MEK5 inh 101.0.
Cc1c(Cl)cccc1N(CC(=O)NC(C)c1ccccc1)S(C)(=O)=O (stereo not given) was read as GSK3beta inhib 0.6, GSK3 alpha inh -0.2, STK33 kinase inh -0.3, MEKK2 mut-MEK5 7.0, MEKK3 PB1 HTS 99.0 and MEKK2wt PB1 HTS 101.0.
`O=C1N=c2ccccc2=C1c1[nH]c(=S)[nH]c1O` gave GSK3beta inhib -1.5, GSK3 alpha inh 8.7, STK33 kinase inh 5.5, MEKK2 mut-MEK5 2.0, MEKK3 PB1 HTS 66.0*[inhibitor], MEKK2wt PB1 HTS 106.0, MEKK2wt confirm 110.0, MEKK2mut-MEK5 9.0 and MEKK3-MEK5 inh 103.0.
`Cn1cc(NC(=O)OCc2ccc(Cl)cc2)c(C(F)(F)F)n1` gave GSK3beta inhib -0.8, GSK3 alpha inh 0.5, STK33 kinase inh 0.6, MEKK2 mut-MEK5 -2.0, MEKK3 PB1 HTS 100.0 and MEKK2wt PB1 HTS 100.0.
For CCOC(=O)COc1ccc(/C=C2/C(=O)NN(c3ccc(F)cc3)C2=O)cc1OC the results were GSK3beta inhib -1.3, GSK3 alpha inh -1.5, STK33 kinase inh -0.6, MEKK2 mut-MEK5 15.0, MEKK3 PB1 HTS 116.0, MEKK2wt PB1 HTS 167.0*, MEKK2wt confirm 98.0, MEKK2mut-MEK5 -1.0 and MEKK3-MEK5 inh 101.0.
`CC#CCN1c2ccccc2[C@]23C[C@@H](C(=O)OC)N(C(=O)NC(C)(C)C)C2=NC(C(=O)OC)=C(C(=O)OC)[C@H]13` gave GSK3beta inhib -0.6, GSK3 alpha inh -24.1, STK33 kinase inh -1.3, MEKK2 mut-MEK5 0.0, MEKK3 PB1 HTS 103.0 and MEKK2wt PB1 HTS 100.0.
For O=C(NC1=NCCS1)c1ccc(Cl)c(S(=O)(=O)N2CCOCC2)c1 the results were GSK3beta inhib 2.3, GSK3 alpha inh -1.0 and STK33 kinase inh -0.9.
For O=C(c1ccc(Cl)nc1)N1CCc2ccccc2C1 the results were GSK3beta inhib 3.7, GSK3 alpha inh -0.7, STK33 kinase inh -0.5, MEKK2 mut-MEK5 -46.0, MEKK3 PB1 HTS 14.0*[inhibitor], MEKK2wt PB1 HTS 21.0*[inhibitor], MEKK2wt confirm 98.0, MEKK2mut-MEK5 0.0 and MEKK3-MEK5 inh 102.0.
CC1CCN(CCCNC(=O)c2ccc3c(=O)n(Cc4ccc(Cl)cc4)c(=S)[nH]c3c2)CC1 was read as GSK3beta inhib -3.9, GSK3 alpha inh 0.2, STK33 kinase inh -1.0, MEKK2 mut-MEK5 0.0, MEKK3 PB1 HTS 100.0 and MEKK2wt PB1 HTS 118.0.
Screening Cc1csc(N2CCN(c3cc4c(cc3Cl)nc(-c3ccncc3)n4CCCN3CCCC3)CC2)n1 returned GSK3beta inhib -0.1, GSK3 alpha inh 0.7, STK33 kinase inh 0.7, MEKK2 mut-MEK5 22.0, MEKK3 PB1 HTS 102.0, MEKK2wt PB1 HTS 147.0*, MEKK2wt confirm 164.0, MEKK2mut-MEK5 51.0 and MEKK3-MEK5 inh 107.0.
Screening CS(=O)(=O)N(CC(=O)N1CCN(c2ccc(F)cc2)CC1)c1cccc(Cl)c1 returned GSK3beta inhib 2.8, GSK3 alpha inh 1.1, STK33 kinase inh -1.0, MEKK2 mut-MEK5 4.0, MEKK3 PB1 HTS 102.0 and MEKK2wt PB1 HTS 106.0.
For Cc1cc(C)nc(-n2ncc3c2CC(c2ccccc2C)CC3=O)n1 (stereo not given) the results were GSK3beta inhib 0.4, GSK3 alpha inh 5.3, STK33 kinase inh -0.7, MEKK2 mut-MEK5 0.0, MEKK3 PB1 HTS 137.0*, MEKK2wt PB1 HTS 103.0, MEKK2wt confirm 103.0, MEKK2mut-MEK5 0.0 and MEKK3-MEK5 inh 102.0.
For COc1ccc(C(=O)N(C)C(C)c2ccon2)cc1OC1CCN(C(C)C)CC1 (stereo not given) the results were GSK3beta inhib -5.5, GSK3 alpha inh -0.8, STK33 kinase inh -0.4, MEKK2 mut-MEK5 5.0, MEKK3 PB1 HTS 103.0 and MEKK2wt PB1 HTS 108.0.
O=C(Nc1nnc(-c2ccncc2)o1)c1ccc(Br)s1 was read as GSK3beta inhib -3.9, GSK3 alpha inh 2.2, STK33 kinase inh -0.7, MEKK2 mut-MEK5 -1.0, MEKK3 PB1 HTS 104.0 and MEKK2wt PB1 HTS 98.0.
Screening Cc1ccc(NC(=O)c2ccc(S(=O)(=O)N3CCOCC3)cc2)cc1 returned GSK3beta inhib -3.5, GSK3 alpha inh -2.4, STK33 kinase inh 0.6, MEKK2 mut-MEK5 2.0, MEKK3 PB1 HTS 102.0 and MEKK2wt PB1 HTS 102.0.
For COc1cccc(NC(=O)c2ccc(NCCCN3CCC(C)CC3)c([N+](=O)[O-])c2)c1 the results were GSK3beta inhib -6.1, GSK3 alpha inh -0.4, STK33 kinase inh 2.0, MEKK2 mut-MEK5 11.0, MEKK3 PB1 HTS 100.0 and MEKK2wt PB1 HTS 130.0.
Screening Cc1cccc(N2CC(C(=O)Nc3ccc(N4CCOCC4)cc3)CC2=O)c1C (stereo not given) returned GSK3 alpha inh -2.9 and STK33 kinase inh 0.8.
O=C(COc1cccnc1[N+](=O)[O-])N1CCN(S(=O)(=O)c2ccccc2)CC1 was read as GSK3beta inhib 0.2, GSK3 alpha inh -0.4, STK33 kinase inh -1.1, MEKK2 mut-MEK5 1.0, MEKK3 PB1 HTS 145.0*, MEKK2wt PB1 HTS 109.0, MEKK2wt confirm 105.0, MEKK2mut-MEK5 6.0 and MEKK3-MEK5 inh 102.0.

Screening results deposited in PubChem by several laboratories.
